The values below come from ChEMBL document CHEMBL4402584, “Lead Optimization of Phthalazinone Phosphodiesterase Inhibitors as Novel Antitrypanosomal Compounds” (J Med Chem, 2020).

A short description of test [1]: Cytotoxicity against human MRC5 SV2 cells assessed as reduction in cell viability incubated for 72 hrs by resazurin dye based fluorimetric assay. As to conditions: MRC-5 SV2, 72 h. In short, it runs like this:
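MRC-5 SV2 fibroblasts grown in Earl's MEM with 5% FBSi, L-glutamine and bicarbonate; 1×10^4 cells/well treated 72 h at 37 °C, 5% CO2; resazurin viability read fluorimetrically (ex 550, em 590 nm). Five 4-fold dilutions from a 64 µM top concentration; IC50 derived from % viability reduction vs untreated wells; tamoxifen as reference.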
In general terms: The colour change of resazurin is a common sign of viable cells or microbes.

A further test has as its system Trypanosoma brucei. Description: Antitrypanosomal activity against Trypanosoma brucei Squib 427 assessed as reduction in parasite growth incubated for 72 hrs by resazurin dye based fluorimetric analysis. The format is functional, organism-based. As to conditions: Squib 427, 72 h.
Test [2] has as its target T1, Class 1 phosphodiesterase PDEB1 (Trypanosoma brucei, UniProt Q8WQX9).
T1 sequence (Q8WQX9 whole entry): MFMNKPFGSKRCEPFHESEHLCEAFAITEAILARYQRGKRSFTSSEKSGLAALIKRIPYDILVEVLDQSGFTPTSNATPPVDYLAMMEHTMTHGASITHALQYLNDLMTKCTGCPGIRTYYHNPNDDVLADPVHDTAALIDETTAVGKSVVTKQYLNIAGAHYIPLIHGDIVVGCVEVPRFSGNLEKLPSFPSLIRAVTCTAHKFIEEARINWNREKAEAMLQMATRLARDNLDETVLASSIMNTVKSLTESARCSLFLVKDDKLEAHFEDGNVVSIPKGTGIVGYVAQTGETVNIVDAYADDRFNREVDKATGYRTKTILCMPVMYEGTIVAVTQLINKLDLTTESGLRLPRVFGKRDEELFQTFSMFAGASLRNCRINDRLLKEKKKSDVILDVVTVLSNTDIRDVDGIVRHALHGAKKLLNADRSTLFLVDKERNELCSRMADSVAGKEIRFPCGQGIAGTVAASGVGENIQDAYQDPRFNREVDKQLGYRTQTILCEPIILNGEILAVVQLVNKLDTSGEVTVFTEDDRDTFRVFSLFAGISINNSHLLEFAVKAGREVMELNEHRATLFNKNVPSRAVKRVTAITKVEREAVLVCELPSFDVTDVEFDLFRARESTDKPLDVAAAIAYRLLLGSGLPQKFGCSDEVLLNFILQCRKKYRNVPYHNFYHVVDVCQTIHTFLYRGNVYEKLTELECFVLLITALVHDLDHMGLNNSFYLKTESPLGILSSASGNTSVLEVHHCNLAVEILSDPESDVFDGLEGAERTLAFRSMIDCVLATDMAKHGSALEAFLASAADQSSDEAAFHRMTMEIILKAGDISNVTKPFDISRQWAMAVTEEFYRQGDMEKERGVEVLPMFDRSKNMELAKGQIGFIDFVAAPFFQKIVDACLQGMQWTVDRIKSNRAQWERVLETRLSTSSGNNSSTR
The experiment in a line: Inhibition of Trypanosoma brucei PDEB1 (565 to 918 residues) expressed in Escherichia coli BL21 (DE3) using cAMP as substrate by PDELight HTS cAMP phosphodiesterase Kit based. In short, it runs like this:
(§1)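 Recombinant catalytic domains, His-tag purified, then ion exchange and size exclusion, were tested with the PDELight HTS cAMP kit in stimulation buffer (50 mM Hepes, 100 mM NaCl, 10 mM MgCl2, 0.5 mM EDTA, 0.05 mg/ml BSA, pH 7.5). Dose-response curves gave Ki, expressed as pKi = −log10(Ki ÷ 1000000).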

Test [3] has as its target 3',5'-cyclic-AMP phosphodiesterase 4D (Homo sapiens, UniProt Q08499). Description: Inhibition of human PDE4D2 expressed in Escherichia coli BL21 (DE3) using cAMP as substrate by PDELight HTS cAMP phosphodiesterase Kit based. Summed up:
as §1

Molecules are shown by their SMILES. A value given as a limit tells only on which side of the number the result lay.

Chain of 3',5'-cyclic-AMP phosphodiesterase 4D (Q08499 whole entry): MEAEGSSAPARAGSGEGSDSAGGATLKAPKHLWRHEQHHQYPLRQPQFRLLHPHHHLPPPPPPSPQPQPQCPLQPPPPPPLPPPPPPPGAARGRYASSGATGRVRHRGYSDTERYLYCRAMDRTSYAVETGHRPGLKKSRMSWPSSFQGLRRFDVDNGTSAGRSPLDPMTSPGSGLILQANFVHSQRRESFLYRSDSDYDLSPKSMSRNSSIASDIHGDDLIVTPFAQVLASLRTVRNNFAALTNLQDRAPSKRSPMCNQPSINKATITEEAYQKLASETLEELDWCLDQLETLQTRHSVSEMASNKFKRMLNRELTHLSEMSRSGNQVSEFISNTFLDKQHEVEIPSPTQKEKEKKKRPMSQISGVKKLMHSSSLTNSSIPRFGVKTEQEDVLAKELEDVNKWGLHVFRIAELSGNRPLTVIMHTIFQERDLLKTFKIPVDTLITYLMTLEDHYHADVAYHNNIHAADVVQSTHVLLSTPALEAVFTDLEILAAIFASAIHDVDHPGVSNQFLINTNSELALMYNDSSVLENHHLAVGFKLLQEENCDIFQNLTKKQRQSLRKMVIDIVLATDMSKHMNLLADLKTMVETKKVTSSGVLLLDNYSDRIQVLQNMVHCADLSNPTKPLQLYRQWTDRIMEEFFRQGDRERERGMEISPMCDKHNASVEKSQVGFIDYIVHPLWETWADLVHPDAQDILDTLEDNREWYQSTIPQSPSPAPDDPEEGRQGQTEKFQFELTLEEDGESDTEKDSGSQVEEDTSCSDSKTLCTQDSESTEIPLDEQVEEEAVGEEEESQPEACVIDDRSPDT

On to `COc1ccc(-c2ccc(=O)n(C3CCN(c4nc(N)nc5sccc45)CC3)n2)cc1OC`, for which the IC50 (commonly the concentration needed to halve the response being measured) was 11200 nM in test [1] and 7760 nM in the test with Trypanosoma brucei. Further, the Ki (in general, the equilibrium dissociation constant of an inhibitor or competing ligand from its target) in test [2] was above 3720 nM.

`COc1ccc(C2=NN(C3CCN(c4nccc(N)n4)CC3)C(=O)[C@@H]3CC=CC[C@H]23)cc1OC`: the IC50 was 17400 nM in test [1] and 1860 nM with Trypanosoma brucei. The inhibition constant (Ki) in test [3] was 0.316 nM; in test [2], 110 nM.

As to `O=C1[C@@H]2CC=CC[C@@H]2C(c2ccc(O)c(O)c2)=NN1C1CCN(c2ncnc3ccsc23)CC1`, the IC50 in test [1] was 25100 nM; in the test on Trypanosoma brucei it was 5130 nM. Moreover, the inhibition constant (Ki) in test [3] is 63.1 nM; in test [2] it was 891 nM.

Take `COc1ccc(C2=NN(C3CCN(c4nc(N)nc5[nH]cnc45)CC3)C(=O)[C@@H]3CC=CC[C@H]23)cc1OC`: the IC50 is 17800 nM in test [1] and 1700 nM in the test on Trypanosoma brucei. Also, the Ki in test [3] was 0.871 nM; in test [2] it was 105 nM.

In the case of `COc1ccc(C2=NN(C3CCN(C(=O)CN4C(=O)CC5(CCCCC5)CC4=O)CC3)C(=O)[C@@H]3CCCC[C@H]23)cc1OC`, in test [1], the IC50 is 8510 nM. The compound also had a Ki in test [2] above 9770 nM.

As for `COc1ccc(C2=NN(C3CN(c4ncnc5ccsc45)C3)C(=O)[C@@H]3CC=CC[C@H]23)cc1OC`, the IC50 in test [1] is 64600 nM; in the test with Trypanosoma brucei, 15100 nM. In addition, the inhibition constant Ki in test [3] is 0.562 nM; in test [2], 288 nM.

Consider `COc1ccc(-c2nn(C3CCN(c4nc(N)nc5sccc45)CC3)c(=O)n3ccnc23)cc1OC`, for which the IC50 (in test [1]; with Trypanosoma brucei) was 64600 nM each time. The compound further had an inhibitory constant (Ki) in test [2] above 18200 nM.

Regarding `COc1ccc(C2=NN(C3CCN(c4nc(N)nc5sccc45)CC3)C(=O)[C@@H]3CC=CC[C@H]23)cc1OC`, the results for the IC50 (in test [1]; in the test on Trypanosoma brucei) were 64600 nM and 468 nM, respectively. For the same compound, the inhibitory constant (Ki) in test [3] is 0.355 nM; in test [2], 42.7 nM.

In the case of `COc1ccc(C2=NN(C3CCN(C(=O)CN4C(=O)CC(C)C4=O)CC3)C(=O)[C@@H]3CC=CC[C@H]23)cc1OC` (some centres not stated), the half-maximal inhibitory concentration (IC50) in test [1] is 64600 nM; in the test on Trypanosoma brucei, 1820 nM. The inhibitory constant (Ki) in test [3] was 0.17 nM; in test [2], 75.9 nM.

For the compound `COc1ccc(C2=NN(C3CN(c4nc(N)nc5sccc45)C3)C(=O)[C@@H]3CC=CC[C@H]23)cc1OC`, the IC50 in test [1] was 64600 nM; in the test on Trypanosoma brucei, 7760 nM. The Ki was 1.17 nM in test [3] and 275 nM in test [2].

Turning to `COc1ccc(C2=NN(C3CN(C(=O)CN4C(=O)CC5(CCCC5)CC4=O)C3)C(=O)[C@@H]3CC=CC[C@H]23)cc1OC`, the IC50 in test [1] is 64600 nM; in the test on Trypanosoma brucei, 2510 nM. For the same compound, the inhibition constant Ki is 0.676 nM in test [3] and 170 nM in test [2].

`COc1ccc(C2=NN(C3CCN(c4nc(N)nc5sccc45)CC3)C(=O)[C@@H]3CC=CC[C@H]23)cc1Cl`: the IC50 in test [1] is 64600 nM; with Trypanosoma brucei, 2000 nM. The Ki in test [3] is 30.2 nM; in test [2] it was 832 nM.

For `COc1ccc(-c2n[nH]c(=O)n3ccnc23)cc1OC`, the IC50 (in test [1]; in the test on Trypanosoma brucei) was 64600 nM in each case. This compound showed a Ki in test [2] above 31600 nM.

As for `COc1ccc(C2=NN(C3CCN(c4nc(N)nc5sccc45)CC3)C(=O)[C@@H]3CCCC[C@H]23)cc1OC`, the IC50 was 28800 nM in test [1] and 955 nM in the test with Trypanosoma brucei. The results for the Ki in test [3] and in test [2] were 0.661 nM and 93.3 nM, respectively.

Take `COc1ccc(C2=NN(C3CCN(c4ncc5sccc5n4)CC3)C(=O)[C@@H]3CC=CC[C@H]23)cc1OC`: the values for the IC50 (in test [1]; with Trypanosoma brucei) were 64600 nM and 2290 nM, respectively. Moreover, the values for the Ki in test [3] and in test [2] were 2.57 nM and 692 nM, respectively.

With `COc1ccc(C2=NN(C3CCN(c4ncc5ccccc5n4)CC3)C(=O)[C@@H]3CC=CC[C@H]23)cc1OC`, the IC50 is 64600 nM in test [1] and 1700 nM in the test with Trypanosoma brucei. The values for the Ki in test [3] and in test [2] were 0.589 nM and 646 nM, respectively.

In the case of `COc1ccc(C2=NN(C3CCN(C(=O)CN4C(=O)CC(Cc5ccccc5)C4=O)CC3)C(=O)[C@@H]3CC=CC[C@H]23)cc1OC` (some centres not stated), the IC50 (in test [1]; with Trypanosoma brucei) was 64600 nM each time. For the same compound, the values for the Ki in test [3] and in test [2] were 0.316 nM and 97.7 nM, respectively.

Take `COc1ccc(-c2nn(C3CCNCC3)c(=O)n3ccnc23)cc1OC`: the values for the IC50 (in test [1]; in the test with Trypanosoma brucei) were 64600 nM and 32400 nM, respectively. Also, in test [2], the inhibition constant (Ki) is above 31600 nM.

Regarding `COc1ccc(C2=NN(C3CCN(c4ccnc(N)n4)CC3)C(=O)[C@@H]3CC=CC[C@H]23)cc1OC`, the IC50 in test [1] is 3890 nM; with Trypanosoma brucei, 3630 nM. The Ki was 0.513 nM in test [3] and 257 nM in test [2].

For the compound `CC1(C)CC(=O)N(CC(=O)N2CCC(N3N=C(c4ccc(OC(F)F)c(OC(F)F)c4)[C@H]4CC=CC[C@H]4C3=O)CC2)C(=O)C1`, the IC50 in test [1] was 64600 nM; in the test with Trypanosoma brucei it was 1000 nM. For the same compound, the Ki is 0.302 nM in test [3] and 407 nM in test [2].

Turning to `O=C(CN1C(=O)CC2(CCCCC2)CC1=O)N1CCC(N2N=C(c3ccc(OC(F)F)c(OC(F)F)c3)[C@H]3CC=CC[C@H]3C2=O)CC1`, the IC50 was 64600 nM in test [1] and 7590 nM in the test on Trypanosoma brucei. Moreover, the Ki in test [3] was 1.62 nM; in test [2], 776 nM.

As for `O=C1[C@@H]2CC=CC[C@@H]2C(c2ccc(OC(F)F)c(O)c2)=NN1C1CCN(c2ncnc3ccsc23)CC1`, the IC50 in test [1] was 64600 nM; in the test on Trypanosoma brucei, 3390 nM. For the same compound, the Ki in test [2] is above 1660 nM.

As to `CC1(C)CC(=O)N(CC(=O)N2CCC(N3N=C(c4ccc(F)c(F)c4)[C@H]4CCCC[C@H]4C3=O)CC2)C(=O)C1`, the IC50 in test [1] is 42700 nM; with Trypanosoma brucei, 45700 nM. In addition, the Ki in test [2] was above 22400 nM.

As to `COc1ccc(C2=NN(C3CCN(c4ncnc5ccsc45)CC3)C(=O)C2(C)C)cc1OC`, the IC50 in test [1] was 25100 nM; with Trypanosoma brucei, 32400 nM. The Ki in test [2] was above 2040 nM.

For `COc1ccc(C2=NN(C3CCN(c4nc(N)c5ccccc5n4)CC3)C(=O)[C@@H]3CC=CC[C@H]23)cc1OC`, the IC50 in test [1] was 7410 nM; with Trypanosoma brucei, 871 nM. In addition, the Ki in test [3] is 2.45 nM; in test [2], 646 nM.

`COc1ccc(C2=NN(C3CCN(c4ncnc5ccccc45)CC3)C(=O)[C@@H]3CC=CC[C@H]23)cc1OC`: the IC50 in test [1] was 3020 nM; with Trypanosoma brucei it was 263 nM. For the same compound, the Ki in test [3] is 0.224 nM; in test [2], 646 nM.

Take `COc1ccc(C2=NN(C3CN(C(=O)CN4C(=O)CC(C)(C)CC4=O)C3)C(=O)[C@@H]3CC=CC[C@H]23)cc1OC`: the IC50 in test [1] was 64600 nM; in the test with Trypanosoma brucei it was 1820 nM. The Ki in test [3] was 0.389 nM; in test [2], 102 nM.

For `COc1ccc(C2=NN(C3CCN(c4ncnc5ccsc45)CC3)C(=O)[C@@H]3CC=CC[C@H]23)cc1OC`, the concentration for half-maximal inhibition (IC50) is 7240 nM in test [1] and 372 nM with Trypanosoma brucei. The Ki is 0.234 nM in test [3] and 66.1 nM in test [2].

As to `O=C(CN1C(=O)CC2(CCCC2)CC1=O)N1CCC(N2N=C(c3ccc(F)cc3)[C@H]3CC=CC[C@H]3C2=O)CC1` (relative stereo), the IC50 in test [1] is 40700 nM; with Trypanosoma brucei, 32400 nM. Moreover, in test [2], the Ki is above 16600 nM.

Consider `CC1(C)CC(=O)N(CC(=O)N2CCC(N3N=C(c4ccc(F)c(F)c4)[C@H]4CC=CC[C@H]4C3=O)CC2)C(=O)C1` (relative stereo), for which the results for the IC50 (in test [1]; in the test with Trypanosoma brucei) were 30900 nM and 47900 nM, respectively. The same compound gave a Ki in test [2] above 9770 nM.

As for `O=C(CN1C(=O)CC2(CCCCC2)CC1=O)N1CCC(N2N=C(c3ccc(F)cc3)[C@H]3CC=CC[C@H]3C2=O)CC1` (relative stereo), the IC50 in test [1] was 64600 nM; with Trypanosoma brucei it was 10200 nM. In addition, the inhibitory constant (Ki) in test [2] is above 9550 nM.
